The results in this text go back to ChEMBL document CHEMBL2390881, “Identification of M. tuberculosis thioredoxin reductase inhibitors based on high-throughput docking using constraints” (J Med Chem, 2013).

Assay [1] has as its target T1, Thioredoxin reductase (Mycobacterium tuberculosis) (UniProt P9WHH1).
T1 sequence (whole entry): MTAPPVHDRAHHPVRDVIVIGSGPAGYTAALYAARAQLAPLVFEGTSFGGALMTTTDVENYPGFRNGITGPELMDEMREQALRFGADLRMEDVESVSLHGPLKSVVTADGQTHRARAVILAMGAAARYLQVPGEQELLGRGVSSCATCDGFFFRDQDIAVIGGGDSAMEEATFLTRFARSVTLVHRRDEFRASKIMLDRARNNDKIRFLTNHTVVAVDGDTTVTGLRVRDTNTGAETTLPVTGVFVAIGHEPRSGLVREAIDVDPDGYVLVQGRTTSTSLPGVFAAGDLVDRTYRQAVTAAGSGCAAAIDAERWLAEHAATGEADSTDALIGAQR
The experiment in a line: Inhibition of Mycobacterium tuberculosis TrxR at 5 uM after 10 mins by microplate reader analysis. The procedure, abridged: (§1)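 MtTrxR, MtTrxB and MtTPx from M. tuberculosis, expressed in E. coli. Enzyme preincubated 10 min at 25 °C with 10 μM MtTrxB, 5 μM MtTPx, 225 μM NADPH and 0.06-45 μM compound in 50 mM HEPES pH 7.4, 1 mM EDTA. Started with 73 μM t-butylhydroperoxide. Initial NADPH oxidation rate read at 340 nm, 25 °C. Triplicates, outliers removed. IC50 by four-parameter fit, mean of ≥3 assays.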

The target of assay [2] is T2, Thioredoxin reductase (Mycobacterium tuberculosis, UniProt P9WHH1).
T2 sequence (P9WHH1 whole entry): T1 sequence (whole entry)
The assay can be described thus: Inhibition of Mycobacterium tuberculosis TrxR after 10 mins by microplate reader analysis. In outline: as §1

The target of assay [3] is T1, Thioredoxin reductase (Mycobacterium tuberculosis). The assay can be described thus: Inhibition of Mycobacterium tuberculosis TrxR at 45 uM after 10 mins by microplate reader analysis. In outline: as §1
Assay [4] has the same target. The experiment in a line: Inhibition of Mycobacterium tuberculosis TrxR at 1.67 uM after 10 mins by microplate reader analysis. In outline: as §1
The target is the same in assay [5]. The assay can be described thus: Inhibition of Mycobacterium tuberculosis TrxR at 15 uM after 10 mins by microplate reader analysis. In outline:
as §1

Assay [6] is described as follows: Selectivity index, ratio of IC50 for human TrxR to IC50 for Mycobacterium tuberculosis TrxR. The procedure, abridged:
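Estimated from HsTrxR inhibition at 100 μM (DTNB assay) and the MtTrxR IC50, assuming that ≤10% HsTrxR inhibition at 100 μM reflects an IC50 of >300 μM.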

For assay [7], the target named is Thioredoxin reductase (Homo sapiens) (UniProt Q16881+Q9NNW7+Q86VQ6). The assay can be described thus: Inhibition of human TrxR at 100 uM by spectrophotometry. In kind it is protein assay. In outline: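 Human placenta TrxR1 (2.8 nM final) with 200 μM NADPH in 100 mM potassium phosphate, 2 mM EDTA, pH 7.4. Inhibitor added up to 100 μM final, then reaction started with 3 mM DTNB. Absorbance followed at 412 nm at 25 °C against inhibitor-free control. At least three independent experiments; apparent activation scored as no inhibition.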

The structures appear in SMILES notation.

Take `O=C(O)[C@H](Cc1cc2ccccc2[nH]1)NCc1c[nH]c2ccccc12`: the inhibition in assay [1] stood at 31.7%; in assay [3] it was 31%; in assay [4], 26.7%; in assay [5], 43.3%; in assay [7] it was 10.4%. In assay [2], the IC50 is 30 µM. Also, in assay [6], the Ratio IC50 is over 10.

Take `c1ccc2sc(CNc3ccc(N4CCCCC4)cc3)nc2c1`: the inhibition came out at 39.7% in assay [1]; 67% in assay [3]; 24% in assay [4]; 44.4% in assay [5]; 17.1% in assay [7]. Also, the IC50 in assay [2] came to 15.8 µM. For the same molecule, the Ratio IC50 in assay [6] was over 10.

In the case of `COc1ccc2nc(C)cc(Nc3ccc(O)cc3)c2c1`, the inhibition came to 36% in assay [1]; 68% in assay [3]; 25.6% in assay [4]; 51.6% in assay [5]; 31.6% in assay [7]. This molecule also had a half-inhibitory concentration (IC50) in assay [2] of 12.5 µM. The Ratio IC50 in assay [6] was over 8.

With `Fc1cccc(Cl)c1CNc1ccc(N2CCCCC2)cc1`, the inhibition in assay [1] was determined as 41.7%; in assay [3], 58.7%; in assay [4], 30%; in assay [5], 51.7%; in assay [7] it was 4.6%. In assay [2], half-maximal inhibition (IC50) required 15.3 µM. Besides, the Ratio IC50 in assay [6] is over 10.

As to `CSCCNC1CCN(c2ccc(NC(=O)CCCCc3ccccc3)cc2)CC1`, the inhibition in assay [1] came to 29.7%; in assay [3] it was 28%; in assay [4], 27%; in assay [5], 33.7%; in assay [7] it was 0%. In assay [2], this molecule returned a 50% inhibitory concentration (IC50) of 100 µM. Also, the Ratio IC50 in assay [6] was over 3.

As to `Nc1nc(-c2cc3ccc(O)cc3oc2=O)cs1`, the inhibition in assay [1] is 17.3%; in assay [3] it was 36.4%; in assay [4] it was 10.6%; in assay [5], 19.7%; in assay [7], 0%. Moreover, half-maximal inhibition in assay [2] (IC50) was put at 100 µM. Further, the Ratio IC50 in assay [6] was over 3.

In the case of `O=C(Nc1ccc(N2CCC(NCCOc3cccnc3)CC2)cc1)c1cnccn1`, the figures for the inhibition in assay [1], in assay [4] and in assay [5] were 12%, 5% and 16.3%, respectively.

In the case of `NC1=C(c2nc(-c3ccccc3)cs2)C(=O)CN1c1ccc(S(N)(=O)=O)cc1`, the inhibition in assay [1] was determined as 9.9%; in assay [3] it was 25%; in assay [4] it was 8.4%; in assay [5], 12.8%; in assay [7], 0%. Besides, the half-inhibitory concentration (IC50) in assay [2] amounted to 200 µM. Moreover, the Ratio IC50 in assay [6] is over 2.

As for `Nc1ccc(N2CCCCC2)cc1`, the inhibition in assay [1] turned out to be 17%; in assay [3], 55%; in assay [4] it was 9.5%; in assay [5], 35.7%; in assay [7] it was 0%. The molecule also came in with an IC50 in assay [2] of 33.4 µM. The Ratio IC50 in assay [6] was over 10.

As to `O=C(COc1ccccc1)Nc1ccc(N2CCC(NCc3cccc(-n4cccn4)c3)CC2)cc1`, the inhibition in assay [1] is 16.9%; in assay [3] it was 22.1%; in assay [4] it was 11.2%; in assay [5] it was 18.2%.

With `CC(c1c[nH]nc1-c1ccccc1)N1CCC(CCC(=O)Nc2ccccc2)CC1` (stereo not given), the inhibition in assay [1] was 38%; in assay [3], 29.8%; in assay [4], 29.7%; in assay [5], 34.3%; in assay [7] it was 0%. Half-maximal inhibition in assay [2] (IC50) was put at 15 µM. The Ratio IC50 in assay [6] is over 20.

For the molecule `O=C(CCCCc1ccccc1)Nc1ccc(N2CCC(NCCn3cccn3)CC2)cc1`, the inhibition in assay [1] amounted to 14.7%; in assay [3] it was 24%; in assay [4], 12.3%; in assay [5] it was 17.5%.

Regarding `C=CCc1cccc(/C=N/NC(=O)CCC2C(=O)NN=C2C)c1O` (stereo not given), the inhibition in assay [1] was 31%; in assay [3], 26%; in assay [4], 31.7%; in assay [5], 31.7%; in assay [7], 0%. For the same molecule, in assay [6], the Ratio IC50 was over 10.

The inhibition is the relative decrease from the control value, in per cent. By IC50 is commonly meant the concentration that gives 50% inhibition. Read a low IC50 as inhibition by little substance.
